Data published in ChEMBL document CHEMBL1157074, “Hyaluronidase inhibitors from "Cimicifugae Rhizoma" (a mixture of the rhizomes of Cimicifuga dahurica and C. heracleifolia)” (J Nat Prod, 2010).

Test: Inhibition of bovine testis hyaluronidase type 4 after 20 mins by modified Morgan-Elson method
Parameters: species or system Bos taurus
Summary of the method: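 Bovine testis hyaluronidase (Type IV-S, 400 NF units/mL stock) preincubated with sample in 0.1 mol/L acetate buffer pH 3.5, 20 min, 37 °C. Activated with 2.5 mmol/L CaCl2 for 20 min, then rooster-comb potassium hyaluronate (0.4 mg/mL stock) added for 40 min. Stopped with NaOH, boiled with boric acid, p-dimethylaminobenzaldehyde colour read at 585 nm. Percent inhibition corrected against blanks.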

SMILES	IC50
COc1cc(/C=C/C(=O)O[C@H](C(=O)O)[C@](O)(Cc2ccc(O)c(O)c2)C(=O)O)ccc1O [CIMICIFUGIC ACID A]	112 µM
COc1ccc(/C=C/C(=O)O[C@H](C(=O)O)[C@](O)(Cc2ccc(O)c(O)c2)C(=O)O)cc1O [CIMICIFUGIC ACID B]	82 µM
O=C(/C=C/c1ccc(O)cc1)O[C@H](C(=O)O)[C@](O)(Cc1ccc(O)c(O)c1)C(=O)O [CIMICIFUGIC ACID C]	251 µM
O=C(/C=C/c1ccc(O)c(O)c1)O[C@H](C(=O)O)[C@](O)(Cc1ccc(O)cc1)C(=O)O [CIMICIFUGIC ACID D]	153 µM
COc1cc(/C=C/C(=O)O[C@H](C(=O)O)[C@](O)(Cc2ccc(O)cc2)C(=O)O)ccc1O [CIMICIFUGIC ACID E]	120 µM
COc1ccc(/C=C/C(=O)O[C@H](C(=O)O)[C@](O)(Cc2ccc(O)cc2)C(=O)O)cc1O [CIMICIFUGIC ACID F]	92 µM
COc1ccc(/C=C/C(=O)O[C@H](C(=O)O)[C@](O)(Cc2ccc(O)c(O)c2)C(=O)O)cc1OC [CIMICIFUGIC ACID G]	138 µM
O=C(O[C@H](C(=O)O)[C@](O)(Cc1ccc(O)c(O)c1)C(=O)O)c1ccc(O)cc1 [CIMICIFUGIC ACID H]	525 µM
COc1cc(/C=C/C(=O)O[C@H](C(=O)O)[C@](O)(Cc2ccc(O)c(O)c2)C(=O)O)cc(OC)c1O [CIMICIFUGIC ACID I]	143 µM
COc1cc(/C=C/C(=O)O[C@H](C(=O)O)[C@](O)(Cc2ccc(O)cc2)C(=O)O)cc(OC)c1O [CIMICIFUGIC ACID J]	193 µM
O=C(/C=C/c1ccc(O)c(O)c1)O[C@H](C(=O)O)[C@](O)(Cc1ccc(O)c(O)c1)C(=O)O [FUKINOLIC ACID]	144 µM
O=C(/C=C/c1ccc(O)c(O)c1)O[C@H](Cc1ccc(O)c(O)c1)C(=O)O [ROSMARINIC ACID]	545 µM
COc1cc(/C=C/C(=O)O[C@H](C(=O)O)[C@](O)(Cc2ccc(O)c(O)c2)C(=O)O)ccc1O[C@@H]1O[C@H](CO)[C@H](O)[C@H](O)[C@H]1O [SHOMASIDE A]	573 µM
COc1cc(/C=C/C(=O)O[C@H](C(=O)O)[C@](O)(Cc2ccc(O)cc2)C(=O)O)ccc1O[C@@H]1O[C@H](CO)[C@H](O)[C@H](O)[C@H]1O [SHOMASIDE B]	430 µM
COc1cc(/C=C/C(=O)O[C@H](C(=O)O)[C@](O)(Cc2ccc(O)cc2)C(=O)O)ccc1O[C@@H]1O[C@H](CO)[C@@H](O)[C@H](O)[C@H]1O [SHOMASIDE C]	663 µM
COC(=O)C(O)C(Cc1ccc(O)cc1)(OC(=O)/C=C/c1ccc(O[C@@H]2O[C@H](CO)[C@@H](O)[C@H](O)[C@H]2O)c(OC)c1)C(=O)O (some centres not stated) [SHOMASIDE D]	> 658 µM
COc1cc(OC(=O)/C=C/c2ccc(O[C@@H]3O[C@H](CO)[C@H](O)[C@H](O)[C@H]3O)c(OC)c2)ccc1CCO [SHOMASIDE E]	> 790 µM
